The test system of experiment [1] is L1210. Nature of the experiment: Compound was tested for release of tritium from 1 uM [5-3H]-dUMP into water at a conc of 0.4 mM enzyme(bovine thymidylate synthase) was added to cell suspension in presence of CH2O. It counts as functional, Mus musculus. The method, boiled down:
(§1)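 L1210 cells (transplanted, harvested), partially permeabilized with dextran sulfate, at (2–5) × 10^7 cells/mL. Preincubated with cofactor 15 min at 37 °C with 0.2 mM NADPH, 1 mM serine or 7.5 mM CH2O, 2-mercaptoethanol, MgCl2, EDTA, NaF, 80 mM Tris-acetate pH 7.4. Then 1 μM [5-3H]dUMP added for 30 min. Where enzyme added, 0.016 unit per 0.15 mL suspension. Tritium in water given as % of total, background-corrected; two experiments in duplicate.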

In experiment [2] the test system is L1210. Nature of the experiment: Compound was tested for release of tritium from 1 uM [5-3H]-dUMP into water at a conc of 0.4 mM, enzyme(bovine thymidylate synthase) was added to cell suspension in presence of serine. It counts as functional, Mus musculus. The essentials:
as §1

Experiment [3] has as its system L1210. Put plainly: Compound was tested for release of tritium from 1 uM [5-3H]-dUMP into water at a con of 0.4 mM and without addition of bovine thymidylate synthase to cell suspension in absence of CH2O. It counts as functional, Mus musculus. The method, boiled down:
as §1

Experiment [4] has as its system L1210. Nature of the experiment: Compound was tested for release of tritium from 1 uM [5-3H]-dUMP into water at a con of 0.4 mM and without addition of bovine thymidylate synthase to cell suspension in absence of serine. Type of experiment: functional, Mus musculus. The method, boiled down:
as §1

The test system of experiment [5] is L1210. Put plainly: Inhibitory activity against growth of L1210 leukemia cells in culture at 0.5 mM. To be noted: Mus musculus. Type of experiment: functional. The method, boiled down: (§2)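 Murine L1210 leukemia cells, duplicate cultures, exposed to increasing concentrations alongside folic acid for 48 h at 37 °C in RPMI 1640 with 10% fetal calf serum. Cells counted; IC50 (50% inhibition of control growth) read graphically; percent inhibition also taken at 0.5 mM. Averages of two experiments run in duplicate.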

Experiment [6] concerns L1210. Nature of the experiment: (§3) Inhibitory activity against growth of L1210 leukemia cells in culture. To be noted: Mus musculus. It counts as functional, cell-based. The essentials:
as §2

The test system of experiment [7] is L1210. Put plainly: Compound was tested for release of tritium from 1 uM [5-3H]-dUMP into water at a conc of 0.4 mM enzyme(bovine thymidylate synthase) was added to cell suspension in presence of serine. It counts as functional, Mus musculus. The essentials: as §1
In experiment [8] the test system is L1210. The experiment is described as §3. Type of experiment: functional, Mus musculus. The method, boiled down:
as §2

What is called inhibition is the share of the control response that was lost under treatment. Broadly, the IC50 is the concentration that inhibits the measured activity by half. Read a high IC50 as weaker potency. Broadly, the Inhibition is the change of the read-out against control, counted positive when it falls.

Take `C[S+](=N)([O-])CCC(NC(=O)c1ccc(NCc2cnc3nc(N)nc(O)c3n2)cc1)C(=O)O` (mixture of isomers): the Tritium release in the experiment with L1210 [1] was 8.3%; with L1210 [2], 9.5%; in the experiment with L1210 [3] it was 5%; in the experiment on L1210 [4] it was 3.9%. Besides, testing at 500 µM in the experiment with L1210 [5] gave an inhibition of 76.4%. Inhibition in the experiment on L1210 [6] was half-maximal at 190 µM (IC50).
As to `CC[S+](=N)([O-])CCC(NC(=O)c1ccc(NCc2cnc3nc(N)nc(O)c3n2)cc1)C(=O)O` (racemic), the Tritium release in the experiment on L1210 [1] stood at 6.8%; in the experiment on L1210 [7] it was 8.3%; with L1210 [3], 4.9%; in the experiment on L1210 [4], 4.2%. The same compound yielded an inhibition at 500 µM with L1210 [5] of 80.2%. This compound showed a concentration for half-maximal inhibition (IC50) in the experiment with L1210 [6] of 220 µM.
For the compound `CCC[S+](=N)([O-])CCC(NC(=O)c1ccc(NCc2cnc3nc(N)nc(O)c3n2)cc1)C(=O)O` (racemic), the Tritium release was determined as 7.3% with L1210 [1], 9.2% with L1210 [7], 4.3% in the experiment on L1210 [3] and 4.2% in the experiment with L1210 [4]. At 500 µM the inhibition in the experiment with L1210 [5] was 75.2%. The compound also had an IC50 in the experiment on L1210 [6] of 300 µM.
For `CCCC[S+](=N)([O-])CCC(NC(=O)c1ccc(NCc2cnc3nc(N)nc(O)c3n2)cc1)C(=O)O` (racemic), the Tritium release is listed as 5.8% in the experiment with L1210 [1], 7% with L1210 [7], 4.4% in the experiment with L1210 [3] and 4% with L1210 [4]. For the same compound, the inhibition at 500 µM in the experiment with L1210 [5] amounted to 75.2%. For the same compound, the 50% inhibitory concentration (IC50) in the experiment on L1210 [6] amounted to 270 µM.
Regarding `CS(=O)(=O)CCC(NC(=O)c1ccc(NCc2cnc3nc(N)nc(O)c3n2)cc1)C(=O)O` (stereo unspecified), the Tritium release is reported as 6.7% with L1210 [1], 7.8% in the experiment on L1210 [7], 4.6% with L1210 [3] and 3.6% with L1210 [4]. Also, in the experiment with L1210 [5], at 500 µM the inhibition was 78.6%. It took 390 µM to reach half-maximal inhibition with L1210 [6] (IC50).
`Nc1nc(=O)c2nc(CNc3ccc(C(=O)N[C@@H](CCC(=O)O)C(=O)O)cc3)cnc2[nH]1` [FOLIC ACID]: the Tritium release in the experiment with L1210 [1] was found to be 21.8%; in the experiment on L1210 [7], 24.1%; in the experiment with L1210 [3], 20.6%; in the experiment with L1210 [4], 19.1%. Also, in the experiment with L1210 [8], the Inhibition is reported as 33.6%. Besides, the concentration for half-maximal inhibition (IC50) with L1210 [6] was > 10000 µM.

The values are drawn from ChEMBL document CHEMBL1125420, “Synthesis and biological activity of novel folic acid analogues: pteroyl-S-alkylhomocysteine sulfoximines” (J Med Chem, 1992).
